Tested on: MS2 coat protein
Experiment: apparent Kd, MS2 coat protein; higher = weaker binding; RNA-MaP array; FMN 200 µM where present
Outline: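 Green signal from SNAP-549-labelled MS2 coat protein was normalised to red-channel RNA signal and to the median Fmax of control clusters. The protein was titrated from 0.7 or 1.5 nM, doubling to 3 µM, without and then with constant ligand, over designs transcribed by stalled E. coli RNA polymerase on Illumina sequencing-chip clusters, in 100 mM Tris-HCl pH 7.5, 80 mM KCl, 4 mM MgCl2, BSA, DTT, yeast tRNA and Tween-20. The apparent Kd is the median of filtered per-cluster binding-curve fits.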

[1] = designed as: ON switch for flavin mononucleotide, no ligand
[2] = ligand present: flavin mononucleotide, designed as: ON switch for flavin mononucleotide
[3] = designed as: OFF switch for flavin mononucleotide, no ligand
[4] = ligand present: flavin mononucleotide, designed as: OFF switch for flavin mononucleotide

Sequence	apparent Kd [1] [nM]	apparent Kd [2] [nM]	apparent Kd [3] [nM]	apparent Kd [4] [nM]
GGAUGAUUAAUAGGAUAUUAGUUGUAAAAUGGUUAAGAAGGAUUAAUGAUUUAAACGACCAGUUACAUGAGGAUCACCCAUGUA	21.6	18.9	–	–
CAGCGAAAGCUGAAUCUGUAGAGAGAGGAUAUACGUCAUAAGGUGCAUACAUGAGGAUCACCCAUGUAGAAGGCUCUCUACAGU	–	–	25.3	603
GGGCAAAAGUAGAAGGGAUAUACGAAAAGUAUAUCAGGAUAUACAUGAGGAUCACCCAUGUUCUGAAAGUGAAAAUCCUCCCUA	–	–	40.8	317
GGUGUGAGGCAGGAUAUGCUAUAUGUUAGUAAUGCAGAAGGGUCUACAUGAGGAUCACCCAUGUGUGCGGUUGA	–	–	90.5	394
CUUUUGUGAGGAUAUUCGUAGUAGGGUCAUGGCAUUAUUAUGGAGAAGGCACAUGAGGAUCACCCAUGUACCUU	–	–	19.7	27.5
UUCGAGUAGCAAGGAUAUCUUAUUUAGAUUUUAAGAGAAGGUGCUUCACAGCUACAUGAGGAUCACCCAUGUCUUUCUUCUUAU	35.6	26.3	–	–
GCGUAACAUGAGGAUCACCCAUGUACUCGAGAAUUCGAGUGUAGAAGGGUGACCGGUCGUUUGGCACAGGAUAUACACGCUGUG	31.5	12	–	–
GGAUUACAUGAGGAUCACCCAUGUGAGGAUAUCGAUGUCCCUAGGAGCGUGCGGGACUCGAGAAGGCACUUGGA	–	–	39.7	234
GGACGUCACAUUAACAUGAGGAUCACCCAUGUGAAAACACAUGAGGAUAUGGAUCCUAAUUGGAUCCAGAAGGCAUGGACGUCC	–	6.6	–	–
GGCCUGUUAGGAUAUUAGUAGUAGUCAGAAUAGACUAUUACUGAGAAGGAACAUGAGGAUCACCCAUGUUGGCC	–	–	16.5	19.3
UUUAGUUUAGGAUAUGUAGACGUUAACAUGAGGAUCACCCAUGUAGAUCCUGAAUUGGCUACAGAAGGAAGCAUUU	–	–	285	531
GUCAGCUCGUGAGGAUAUGCAACACUGCUUCGGCAGUGUAUUAAGAUCACAUGAGGAUCACCCAUGUAGAAGGCACGAGCUGAU	–	–	6.36	34.8
AGUAACAGAGGAUAUACUGUUUUAUGUGUUUAUUAUUUUGAACAUGAGGAUCACCCAUGUAGAAGGCUGAAUAA	–	–	–	21.9
UCACGGUAUGUAGGAUAUGCAUAGCAUUGCUAUGCAGAAGGACAUGAGGAUCACCCAUGUAUGUAUUCCAUACUAAUCCCGUGA	–	–	5.65	5.56
AACAUGAGGAUCACCCAUGUCCCACCAGAAGGCUGGCGGUGGUGGUAAAGGCCACGACAAAUAACAGAGGAUAUGGUGAAUGCA	84.6	18.8	–	–
GGCCCGGGAGGAUAUACAUGAGGAUCACCCAUGUGCGGGCCCGGGAUCCCGGGCCCGUGUAGAAGGCCCGGGCC	–	–	13.4	16.5
GUAGCAUACAGAGGAUAUCUUAACCGGAAACGGACAUGAGGAUCACCCAUGUGGCGAAAGCCUAGGGAGAAGGCUGAAUGCUAC	10.2	11.1	–	–
UAGAAGUCAGGAUAUCCAUGGCGGCACUUGCGUGGUGGCGUGGAGAAGGGACAUGAGGAUCACCCAUGUAAAGC	–	–	48.7	37
AAAUUUAACGAAGGAUAUACUAACAUGAGGAUCACCCAUGUGUGCUUCGUGUUGCUGAAAUUCGGGUAGAAGGUCGUAUACAUA	–	–	54.8	145

Sequence	apparent Kd [1] [nM]	apparent Kd [2] [nM]	apparent Kd [3] [nM]	apparent Kd [4] [nM]
GGUACUCAAAGAGUACGGAGUCGAACAUGAGGAUCACCCAUGUAGGAUAUGCGAGUUUUGAAUUUGCAGAAGGACAUUUGCAGC	–	–	9.62	11.2
GGAUAAUUGAUCCUUUUUUAUUACAUGAGGAUCACCCAUGUGCAGGAUAUCGAUUAUUAUAGUUUCGAGAAGGGCAAGAAUUGU	–	–	73.4	276
CCUCUACAUGAGGAUCACCCAUGUGAGGAUAUCUCGGAGCAGCCUAUUAAGGCGCUCCAGAGAAGGCACGUGUA	–	–	19.3	28.3
GUCAUCAUAUGAGGAUAUGACACCGAAACGGUGUCAGAAGGCAUGUCGAUAGACAUGAGGAUCACCCAUGUUUACAUGAUGACA	84.3	19.7	–	–
CCAUCAGCGAACGAUACGAAUGGACAUGAGGAUCACCCAUGUAGAAGGACAGGAGAAUAACGGCUGUAGGAUAUACAUUUAGUG	–	–	40.3	31.2
AGAUUUGUACAUGAGGAUCACCCAUGUUAAUAGGUGGUUGUCAGAAGGCAUUAAUAGAGAUUUAAUGAGGAUAUGAAUUUACAA	1420	1040	–	–
GAUUAGUGAGGAUAUAUUUACGAUCCUCAGCUUUAUUCAGGACAUGAGGAUCACCCAUGUAGAAGGCGUUAAUC	–	–	25.8	34.6
UAUGGUUAAGUCAGGAUAUGCUCAUAGAGGUCUGUGCAGAAGGGACAUGAGGAUCACCCAUGUAUGGUCGUGUU	–	–	254	237
UUGUGCUUAGAGAAGGUUCAAACUACAUAUUGCGCACAUGAGGAUCACCCAUGUUGGUGAAUAAGAAAGGAUAUUUGACUGUAC	–	–	118	85.2
GUAGUGUAUGUAGGAUAUGUGAAGCAAAGCUUCACAGAAGGACAUGAGGAUCACCCAUGUAUUGCAGUCUGCAAUCAGACUGCU	–	–	43.4	152
GGGUACCUCGGAGGAUAUCAUGUAAAUACAUGAGGAUCACCCAUGUCGAUGGAGACAUCGGAGAUUGAGAAGGCCGAUGUACCG	168	9.32	–	–
AAUUCACAUGAGGAUCACCCAUGUCAGGAUAUGGUUUCACGUGUUUCGGUGCGUGAGGCCAGAAGGGACAGCUA	–	–	58.4	87
AAAUUGCUAGAGGAUAUCGGAUAGGAUCUAUUGCGAGAAGGUUGGACAUGAGGAUCACCCAUGUUCUGUUGGGA	–	–	25.8	25.8
AACUAGUGAGGAUAUACAUGAGGAUCACCCAUGUACGUCGUGGGUAGAAAACAAGUCAGUAGAAGGUGCUAGAC	–	–	157	248
CUUUCGUGAGGAUAUGUGGCUUCGAUCGUAAAAUCGAGGCUACAGAAGGCACAUGAGGAUCACCCAUGUUCCUC	–	–	36.2	528
CUGACGCAAGCAGGAUAUCUACUGGCGAUGGUACAUGAGGAUCACCCAUGUAGAGAAGGGCUAAGUGGAAGGAUAAAAUAAAAG	–	–	110	120
UGCUGGUGACAGCAUCCAUCAAAACAUGAGGAUCACCCAUGUAGAAGGCUGUACGGUUACCGUACAGAGGAUAUACAAUGAUGG	–	–	7.27	8.69
GUACAGUAGUGAGGAUAUACGAGAUCGAUAGAUCGGCGAUCCAUUUAUACAUGAGGAUCACCCAUGUAGAAGGCACUUCUGUAC	–	–	5.73	61.7
AGACCCAUGACAUGAGAUGACAUGAGGAUCACCCAUGUUUACGAGGAUAUGUUGAUGAAACAUCAACAGAAGGUGUAAUGGGCU	–	–	21.2	28.9

Sequence	apparent Kd [1] [nM]	apparent Kd [2] [nM]	apparent Kd [3] [nM]	apparent Kd [4] [nM]
AGCUAGUCAGGAUAUACGAACACGUCAAAAGACUUGAAGGGACAUGAGGAUCACCCAUGUAGAAGGGACUAGCA	–	–	35.1	123
UACAUGAGGAUCACCCAUGUUUUGUCGUGUAUGGUAUUUAUCUAGGAUAUCAUUUUAUUUAGUUAUGAGAAGGAGAAUAUUAAU	–	–	28.9	34.4
UGAGGACAUGAGGAUCACCCAUGUAAGGAUAUGCGGAGAGUUUGGAGAGGUUGAGGAGGCAGAAGGUACAGGAU	–	–	89.5	58.5
UAAUAAAGUGUGAGGAUAUGCUGGUCGAUAGAUCAGCAGAAGGCACAUGAGGAUCACCCAUGUAAUAUAUUUUA	–	–	57.9	247
UUCCUGUCAGGAUAUGACUAGAUGCACGAAAGUGUUUUUAGUUAGAAGGGACAUGAGGAUCACCCAUGUAGUCC	–	–	24.1	40
AAUGUUUGAUUCCACUUAUACAUGAGGAUCACCCAUGUUAUCGAGGAUAUGCAUUAGAGUGUUUAGCAGAAGGCGAUGUAAUUU	–	–	6.74	17.5
UCACGGGACUGAGGAUAUACAUUUAUUAUUUUUGUAGAAGGCAGAAUGUUAGUUUUUUCACUAUACAUGAGGAUCACCCAUGUU	–	–	27.1	19.9
AGUGACUACGUAGGAUAUUAAUUCAUGGACUACAUGAGGAUCACCCAUGUUUAUUUAACAUCAGCUGAGAAGGACGUGGUCACA	28.1	10.6	–	–
GCUGUCGCAUGAGGAUAUGGUCUGCUUUGCAGACCAGAAGGCAUGUCAAUAGACAUGAGGAUCACCCAUGUAGUUAAGACAGCA	766	46.6	–	–
AAAGCUGAAGGAUAUACUUGGAAAAAAAAAAAAAAAAAAAAACAUGAGGAUCACCCAUGUAGAAGGUCAGAUAA	–	–	48.2	39.8
AGGAAACAUGAGGAUCACCCAUGUAAAAAAGUGGGAGGAUAUACUAGAAGAAACAAAAUAGUAGAAGGCCUAAAAA	47.3	24.9	–	–
CGAUAACAUAGUUAUCCGUAGCGAACAUGAGGAUCACCCAUGUAGGAUAUGUUACUAAACUAGUAACAGAAGGACAUGAGUCUU	–	–	34.9	263
UUCGUGCAGCUUUGCUGUACGCGUACAUGAGGAUCACCCAUGUAGGAUAUGGUAGGCUUUGCUUACUAGAAGGAUAUAGUGAUC	–	–	153	221
GGUGGACAUGAGGAUCACCCAUGUGAGGAUAUCGGCUAUCUACUCGCUGACGGUUGCUCGAGAAGGCACAUUGU	–	–	126	206
UCCUGGCGAGGAUAUACAAAGAUUUUUUCGUUUUGUUACGAACAUGAGGAUCACCCAUGUAGAAGGUGCUGCUG	–	–	204	193
GCAACGCCUGACAUGAGGAUCACCCAUGUUAGAUUGUUAUGUCAGGAUAUUGUCUCGAAACGAGAUGAGAAGGGAUAUGUUGCU	997	61.2	–	–
GGAUAGGACAGAGGAUAUACGUGCUAGAGAUACUAGCAAAAUUUUCUCACAUGAGGAUCACCCAUGUAGAAGGCUGUCCUAUCG	–	–	5.08	17.4
GGAGCCGGCACCGAGGAUAUUCAUAUUAAAACAUGAGGAUCACCCAUGUAGGCCAGAAGGCUUUGGGAGAAGGCGGAUCGGCUCG	604	38.7	–	–

— the EternaBench riboswitch data
